Data as given in ChEMBL document CHEMBL4177753, “Structural Modification of Natural Product Ganomycin I Leading to Discovery of a α-Glucosidase and HMG-CoA Reductase Dual Inhibitor Improving Obesity and Metabolic Dysfunction in Vivo” (J Med Chem, 2018).
Activity calls are given as the source filed them. No cut-off for these calls is given here.

What was measured:
[1] = biological target: T1, 3-hydroxy-3-methylglutaryl-coenzyme A reductase (Sus scrofa) (UniProt Q1W675); assay: (§1) Inhibition of pig liver microsomal HMG-CoA reductase by colorimetric method
T1 sequence (whole entry): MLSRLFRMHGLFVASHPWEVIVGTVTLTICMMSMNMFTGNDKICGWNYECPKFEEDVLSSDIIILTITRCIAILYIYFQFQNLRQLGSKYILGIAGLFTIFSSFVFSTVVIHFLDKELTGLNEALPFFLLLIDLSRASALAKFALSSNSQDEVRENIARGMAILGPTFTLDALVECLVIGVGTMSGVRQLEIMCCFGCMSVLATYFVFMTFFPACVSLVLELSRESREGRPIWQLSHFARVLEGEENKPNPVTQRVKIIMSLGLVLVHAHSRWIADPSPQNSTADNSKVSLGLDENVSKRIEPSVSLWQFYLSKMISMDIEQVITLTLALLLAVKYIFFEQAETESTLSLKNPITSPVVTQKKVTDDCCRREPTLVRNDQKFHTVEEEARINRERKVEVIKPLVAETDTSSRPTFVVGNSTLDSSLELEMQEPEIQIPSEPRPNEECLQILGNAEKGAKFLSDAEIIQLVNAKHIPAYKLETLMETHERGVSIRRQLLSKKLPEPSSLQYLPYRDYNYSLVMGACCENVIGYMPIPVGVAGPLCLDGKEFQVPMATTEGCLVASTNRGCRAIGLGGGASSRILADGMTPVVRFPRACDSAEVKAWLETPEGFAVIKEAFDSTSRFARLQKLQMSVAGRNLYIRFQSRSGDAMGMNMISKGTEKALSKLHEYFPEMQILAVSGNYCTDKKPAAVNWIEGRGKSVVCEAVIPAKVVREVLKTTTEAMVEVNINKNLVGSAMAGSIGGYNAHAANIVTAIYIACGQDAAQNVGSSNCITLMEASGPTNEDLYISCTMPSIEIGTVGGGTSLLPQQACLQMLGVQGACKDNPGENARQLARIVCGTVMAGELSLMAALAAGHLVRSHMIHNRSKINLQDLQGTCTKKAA
Method in brief: (§2)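 Pig liver microsomal HMG-CoA reductase; compounds tested at several concentrations, each in triplicate; control uses phosphate buffer instead of compound, blank uses buffer instead of enzyme. Absorbance read at 405 nm; % inhibition from blank-corrected OD of test versus control; IC50 fitted from the inhibition-concentration series.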

[2] = biological target: T2, 3-hydroxy-3-methylglutaryl-coenzyme A reductase (Sus scrofa, UniProt Q1W675); assay: as §1; method in brief: as §2
T2 sequence (Q1W675 whole entry): T1 sequence (whole entry)

[3] = Inhibition of rat small intestinal mucosal alpha-glucosidase using p-nitrophenyl-alpha-D-glucopyranoside as substrate after 40 mins by colorimetric method
Method in brief: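 Rat small intestinal mucosal α-glucosidase; several compound concentrations, each run three times in parallel; phosphate-buffer control replaces compound, blank replaces enzyme. Absorbance at 405 nm; % inhibition = blank-corrected OD of test versus control; IC50 derived from the concentration gradient.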

Mus musculus [4] = assay: Antiobesity activity in C57BL/6J DIO mouse assessed as reduction in weight gain at 3 mg/kg administered daily via oral gavage for 5 weeks relative to vehicle-treated control; format: functional
Method in brief: (§3)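 Male C57BL/6J mice on high-fat diet, n = 8 per group, grouped by blood glucose and body weight. Daily oral gavage at 0.3, 1.0 or 3.0 mg/kg in soybean vehicle for 5 weeks. Vehicle groups were on normal diet and on high-fat diet.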

Mus musculus [5] = assay: Antiobesity activity in C57BL/6J DIO mouse assessed as reduction in cumulative food intake at 3 mg/kg administered daily via oral gavage for 5 weeks; format: functional, organism-based; method in brief: as §3
Mus musculus [6] = assay: Antiobesity activity in C57BL/6J DIO mouse assessed as reduction in LEE index at 3 mg/kg administered daily via oral gavage for 5 weeks; format: functional, organism-based; method in brief: as §3
[7] = Inhibition of rat small intestinal mucosal alpha-glucosidase using p-nitrophenyl-alpha-D-glucopyranoside as substrate by HPLC method
Method in brief: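 Rat intestinal α-glucosidase; after incubation the product 4-nitrophenol is quantified at once by HPLC (gradient from 20% acetonitrile in water with 0.1‰ TFA to 100% acetonitrile over 10 min). Each concentration run 3 times in parallel; % inhibition from peak areas versus control minus control blank; IC50 from the concentration series.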

Row | Compound | inhibition [1] | IC50 [2] | IC50 [3] | IC50 [7] | Activity (Mus musculus [4]) | Activity (Mus musculus [5]) | Activity (Mus musculus [6])
1 | COCOc1ccccc1[C@H]1C=C(CC/C=C(\C)CCC=C(C)C)C(=O)O1 | Dose-dependent effect | 8.9 µM | 19.3 µM | – | – | – | –
2 | CC(C)=CCC/C(C)=C/CCC1=C[C@H](c2ccccc2)OC1=O | Dose-dependent effect | 16.5 µM | 1.24 µM | – | – | – | –
3 | CC(C)=CCC/C(C)=C/CCC1=C[C@H](c2cc(F)ccc2F)OC1=O | Dose-dependent effect | 25.1 µM | 1.59 µM | – | – | – | –
4 | CC(C)=CCC/C(C)=C/CCC1=C[C@H](c2cc(F)c(F)c(F)c2)OC1=O | Dose-dependent effect | 38.2 µM | 2.04 µM | – | – | – | –
5 | CC(C)=CCC/C(C)=C/CCC1=C[C@H](c2ccc3ccccc3c2)OC1=O | Dose-dependent effect | 49.8 µM | 5.98 µM | – | – | – | –
6 | CC(C)=CCC/C(C)=C/CCC1=C[C@H](c2ccccc2[N+](=O)[O-])OC1=O | Dose-dependent effect | 18.9 µM | 0.26 µM | – | – | – | –
7 | CC(C)c1c(C(=O)Nc2ccccc2)c(-c2ccccc2)c(-c2ccc(F)cc2)n1CC[C@@H](O)C[C@@H](O)CC(=O)O [ATORVASTATIN] | – | 0.93 µM | – | – | – | – | –
8 | CC(C)=CCC/C(C)=C/CCC1=C[C@H](c2ccc(C)cc2)OC1=O | Dose-dependent effect | 18.1 µM | 0.29 µM | 0.23 µM | – | – | –
9 | CCc1ccc([C@H]2C=C(CC/C=C(\C)CCC=C(C)C)C(=O)O2)cc1 | Dose-dependent effect | 14.2 µM | 0.17 µM | 0.16 µM | – | – | –

The next lines start with results.

Row | inhibition [1] | IC50 [2] | IC50 [3] | IC50 [7] | Compound | Activity (Mus musculus [4]) | Activity (Mus musculus [5]) | Activity (Mus musculus [6])
10 | Dose-dependent effect | 13.2 µM | 12.1 µM | – | COc1ccc(OC)c([C@H]2C=C(CC/C=C(\C)CCC=C(C)C)C(=O)O2)c1 | – | – | –
11 | – | – | 1.26 µM | – | C[C@H]1O[C@H](O[C@H]2[C@H](O)[C@@H](O)[C@@H](O[C@H]3[C@H](O)[C@@H](O)C(O)O[C@@H]3CO)O[C@@H]2CO)[C@H](O)[C@@H](O)[C@@H]1N[C@H]1C=C(CO)[C@@H](O)[C@H](O)[C@H]1O (stereo partly drawn) [ACARBOSE] | inactive | inactive | inactive
12 | Dose-dependent effect | 7.43 µM | 5.11 µM | – | CC(C)=CCC/C(C)=C/CCC1=C[C@H](c2ccc([N+](=O)[O-])cc2)OC1=O | – | – | –
13 | Dose-dependent effect | 112 µM | 32.8 µM | 28.7 µM | CC(C)=CCC/C(C)=C/CCC1=C[C@H](c2ccc(C(C)C)cc2)OC1=O | – | – | –
14 | Dose-dependent effect | 6.21 µM | 21.7 µM | – | COc1ccc([C@H]2C=C(CC/C=C(\C)CCC=C(C)C)C(=O)O2)cc1 | – | – | –
15 | Dose-dependent effect | 6.76 µM | 2.27 µM | – | CC(C)=CCC/C(C)=C/CCC1=C[C@H](c2ccccc2O)OC1=O | – | – | –
16 | – | – | 0.38 µM | – | CC(C)=CCC/C(C)=C/CCC1=C[C@H](c2cc(O)ccc2O)OC1=O | – | – | –
